From publication PMC3074966 (European journal of medicinal chemistry, 2010)
One block for each compound: values may come before it.

Tests used:
[1] = system: panel of five human cell lines (HeLa, A549, HL-60, Jurkat, K562); experiment: Antiproliferative assay, summary over the cell line panel; type: cell-based
[2] = system: HeLa cells; experiment: Flow cytometric analysis of cell cycle distribution; type: cell-based, human; settings: after 48 h of treatment (data not shown)
How it was run: (§1)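 Exponentially growing cells (5 × 10⁵) were exposed to varying concentrations of test compound for 24 and 48 h. They were then collected and fixed in ice-cold 70% ethanol, then treated with lysis buffer containing RNase A and 0.1% Triton X-100. Cells were stained with propidium iodide and analysed by flow cytometry, with sub-G1 (hypodiploid) DNA content scored at 48 h.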

[3] = system: Jurkat cells; experiment: as above; type: cell-based, human; settings: after 48 h of treatment (data not shown)
How it was run: as §1

[4] = system: HeLa cells; experiment: Mitochondrial membrane potential; type: cell-based, human; settings: 24 and 48 h
[5] = system: HeLa cells; experiment: Western blot analysis; type: cell-based, human
[6] = system: caspase-3 in HeLa cells; experiment: Caspase-3 assay; type: cell-based, human; settings: 24 and 48 h
[7] = system: HeLa cells; experiment: Annexin-V/PI assay; type: cell-based, human; settings: 24 h, compared with control
[8] = system: HeLa cells; experiment: ROS production; type: cell-based, human; settings: 24 and 48 h, HE and H2-DCFDA
[9] = average antiproliferative activity

SMILES: CCOc1ccc(Nc2c(C(=O)c3cc(OC)c(OC)c(OC)c3)sc3cc(C)ccc23)cc1 [Compound 4g, (3-(4-Ethoxyphenylamino)-6-methylbenzo[b]thiophen-2-yl) (3,4,5-trimethoxyphenyl)methanone]
- fold less potent than 4e ([1]; over the five cell lines): 4- to 20 fold

- fold lower IC50 than 3k ([1]; over the five cell lines): 2- to 15 fold
SMILES: CCOc1ccc(Nc2c(C(=O)c3cc(OC)c(OC)c(OC)c3)sc3ccccc23)cc1 [Compound 4e, (3-(4-Ethoxyphenylamino)benzo[b]thiophen-2-yl)(3,4,5-trimethoxyphenyl)methanone]
- hypodiploid peak (sub-G1) indicative of apoptosis [2]: appeared in both cell lines
- hypodiploid peak (sub-G1) indicative of apoptosis [3]: appeared in both cell lines
- fold increase in activity relative to unsubstituted 4a [1, 9]: 5 fold
- fold difference in average antiproliferative activity between 4e and 4d ([1]; most active vs least active 3-anilino derivative): 9 fold
- mitochondrial membrane potential (Rho 123 fluorescence) [4]: reduction of Rho 123 fluorescence intensity
- expression of Bax [5]: remained unchanged
- expression of Bcl-2 [5]: slight decrease
- cyclin B1 expression ([5]; 24 or 48 h): concentration-dependent increase
- phosphatase cdc25c (phosphorylation state) ([5]; 24 or 48 h): slower migrating forms of phosphatase cdc25c were present
- 89 kDa cleaved fragment of PARP ([5]; 24 h and 48 h): increased
- expression of p53 ([5]; increasing concentrations): no difference
- activation of caspase-3 [6]: activation of caspase-3 in a time- and concentration-dependent manner
- annexin-V positive cells [7]: induced an accumulation of annexin-V positive cells
- production of ROS [8]: induces the production of large amounts of ROS

- IC50 ([1]; Homo sapiens, read-out: IC50 against HeLa, HL-60, Jurkat and K562 cells): 1500 to 2100 nM
SMILES: COc1cc(C(=O)c2sc3ccccc3c2-c2ccccc2)cc(OC)c1OC [Compound 3a, (3,4,5-Trimethoxyphenyl)(3-phenylbenzo[b]thiophen-2-yl) methanone]

SMILES: COc1ccc(Nc2c(C(=O)c3cc(OC)c(OC)c(OC)c3)sc3ccccc23)cc1 [Compound 4d, (3-(4-Methoxyphenylamino)benzo[b]thiophen-2-yl)(3,4,5-trimethoxyphenyl)methanone]
- loss in activity relative to unsubstituted 4a [1, 9]: ~50%
